Data on 25 compounds can be found in ChEMBL document CHEMBL5625189, “Discovery of new diaryl ether inhibitors against Mycobacterium tuberculosis targeting the minor portal of InhA” (Eur J Med Chem, 2023).

Activity calls are given as the source filed them. The rule behind the calls is not given here.

Data set [1] concerns the target T1, Enoyl-[acyl-carrier-protein] reductase [NADH] (Mycobacterium tuberculosis) (UniProt P9WGR1).
T1 sequence (whole entry): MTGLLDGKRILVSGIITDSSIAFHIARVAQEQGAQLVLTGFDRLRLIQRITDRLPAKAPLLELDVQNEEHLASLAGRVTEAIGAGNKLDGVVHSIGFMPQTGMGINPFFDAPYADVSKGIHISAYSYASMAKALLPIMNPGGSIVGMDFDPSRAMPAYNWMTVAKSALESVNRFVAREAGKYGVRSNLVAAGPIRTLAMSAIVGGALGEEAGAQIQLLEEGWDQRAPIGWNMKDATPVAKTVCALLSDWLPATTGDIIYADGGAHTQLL
As to the kind of experiment: Inhibition of his6-tagged Mycobacterium tuberculosis InhA using trans-2-dodecenoyl-coenzyme as substrate at 500 uM in presence of […] relative to control.

Data set [2] concerns Mycobacterium tuberculosis. As to the kind of experiment: Antimycobacterial activity against Mycobacterium tuberculosis H37Rv assessed as reduction in microbial growth. It is filed as functional. The method, boiled down: (§1)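 Mtb H37Rv pellicle cells dispersed with glass beads in 7H9-0.2% glycerol, clumps removed by low-speed spin; twofold serial dilutions (DMSO stocks 1 or 10 mM) in 7H9, inoculum OD600 0.1; 6 days at 37 °C, then MTT added, 1 day more; SDS solubilisation, OD 570 nm; MIC = lowest concentration inhibiting growth, ≥3 independent experiments.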

Data set [3] has as its target T2, Enoyl-[acyl-carrier-protein] reductase [NADH] (Mycobacterium tuberculosis, UniProt P9WGR1).
T2 sequence (P9WGR1 whole entry): T1 sequence (whole entry)
Description: Inhibition of his6-tagged Mycobacterium tuberculosis InhA using trans-2-dodecenoyl-coenzyme as substrate in presence of […].

The subject of data set [4] is Mycobacterium tuberculosis. As to the kind of experiment: Antimycobacterial activity against Mycobacterium tuberculosis H37Rv assessed as reduction in microbial growth incubated for 6 days by broth dilution method. The format is functional. The following applies: 144 h, time 6 day. The procedure, abridged: as §1
Data set [5] is described as follows: Selectivity index, ratio of IC50 for cytotoxicity against human HCT-116 cells assessed as inhibition of cell growth to MIC for antimycobacterial activity against Mycobacterium tuberculosis H37Rv assessed as reduction in microbial growth. The format is toxicity, cell-based. The method, boiled down: (§2)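 Selectivity index: IC50 on each human cell line (72 h SRB assay) divided by MIC against Mtb H37Rv (MTT microassay).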

Data set [6] is described as follows: Selectivity index, ratio of IC50 for cytotoxicity against human HepG2 cells assessed as inhibition of cell growth to MIC for antimycobacterial activity against Mycobacterium tuberculosis H37Rv assessed as reduction in microbial growth. It is filed as toxicity, cell-based. The procedure, abridged: as §2
Data set [7] addresses T1, Enoyl-[acyl-carrier-protein] reductase [NADH] (Mycobacterium tuberculosis). Description: Inhibition of his6-tagged Mycobacterium tuberculosis InhA using trans-2-dodecenoyl-coenzyme as substrate at 50 uM in presence of […] relative to control.
The target is the same in data set [8]. As to the kind of experiment: Inhibition of his6-tagged Mycobacterium tuberculosis InhA using trans-2-dodecenoyl-coenzyme as substrate at 10 uM in presence of […] relative to control.
For another data set, the system named is HCT-116. As to the kind of experiment: Cytotoxicity against human HCT-116 cells assessed as inhibition of cell growth incubated for 72 hrs by SRB assay. The format is functional, cell-based. The following applies: HCT-116, 72 h. The method, boiled down: (§3)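 Seeded 24 h before dosing (HCT116 1500, CACO2 2500, HepG2 9000, WI38hTERT 3500 cells/well); HCT116 in DMEM high-glucose, others in MEM, 10% FBS (20% for CACO2); serial 2-fold dilutions for 72 h at 37 °C, 5% CO2; SRB staining, OD 490 nm; background-subtracted, normalized to untreated; duplicate points, ≥3 independent experiments; IC50 by four-parameter logistic fit.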

The test system of a further data set is Caco-2. As to the kind of experiment: Cytotoxicity against human Caco-2 cells assessed as inhibition of cell growth incubated for 72 hrs by SRB assay. The format is functional, cell-based. The following applies: Caco-2, 72 h. The method, boiled down:
as §3

The next data set deals with HepG2. As to the kind of experiment: Cytotoxicity against human HepG2 cells assessed as inhibition of cell growth incubated for 72 hrs by SRB assay. It is filed as functional, cell-based. The conditions noted are these: HepG2, 72 h. The procedure, abridged: as §3
The test system of the next data set is WI-38. As to the kind of experiment: Cytotoxicity against human WI-38 cells assessed as inhibition of cell growth incubated for 72 hrs by SRB assay. It is filed as functional, cell-based. The conditions noted are these: WI-38, 72 h. The procedure, abridged:
as §3

A short description of data set [9]: Selectivity index, ratio of IC50 for cytotoxicity against human Caco-2 cells assessed as inhibition of cell growth to MIC for antimycobacterial activity against Mycobacterium tuberculosis H37Rv assessed as reduction in microbial growth. The format is toxicity, cell-based. The method, boiled down: as §2
Data set [10] is described as follows: Selectivity index, ratio of IC50 for cytotoxicity against human WI-38 cells assessed as inhibition of cell growth to MIC for antimycobacterial activity against Mycobacterium tuberculosis H37Rv assessed as reduction in microbial growth. The format is toxicity, cell-based. The procedure, abridged: as §2
The target in data set [11] is T1, Enoyl-[acyl-carrier-protein] reductase [NADH] (Mycobacterium tuberculosis). Description: Inhibition of his6-tagged Mycobacterium tuberculosis InhA using trans-2-dodecenoyl-coenzyme as substrate at 200 uM in presence of […] relative to control.
The target is the same in data set [12]. Description: Inhibition of his6-tagged Mycobacterium tuberculosis InhA using trans-2-dodecenoyl-coenzyme as substrate at 100 uM in presence of […] relative to control.
For data set [13], the target named is T2, Enoyl-[acyl-carrier-protein] reductase [NADH]. Description: Inhibition of Mycobacterium tuberculosis H37Rv InhA using trans-2-dodecenoyl-coenzyme A as substrate in presence of NADH.

Consider `C#CCNC(=O)c1cc2ccc(N(CC)CC)cc2oc1=O`, for which the inhibition in data set [1] was determined as 10%.

With `CCCCCCCCc1ccc(Oc2ccccc2)c(O)c1`, the minimum inhibitory concentration (MIC) in data set [2] is 6.4 µM.

Turning to `CN(C)S(=O)(=O)c1ccc(NCc2cn(Cc3ccc(Oc4ccccc4)c(O)c3)nn2)c2nonc12`, the IC50 in data set [3] (read-out: IC50) was determined as 0.733 µM. The MIC in data set [4] was above 52 µg/mL.

For `CCCCCCc1ccc(Oc2ccc(Cn3cc(CNc4ccc([N+](=O)[O-])c5nonc45)nn3)cc2)c(O)c1`, the selectivity ratio was found to be 3.5 in [5], 10.8 in data set [6], 10.5 in data set [9] and 21.2 in data set [10]. The figures for the inhibition in [7] and in data set [8] were 32.3% and 11.4%, respectively. For the same compound, the MIC in data set [4] came to 1.4 µg/mL. Moreover, the IC50 was 8.7 µM in the data set with HCT-116, 26.1 µM with Caco-2, 26.9 µM in the data set on HepG2 and 52.9 µM in the data set on WI-38.

As for `COc1ccc2cc(C(=O)NCc3cn(Cc4ccc(Oc5ccccc5)c(O)c4)nn3)c(=O)oc2c1`, the 50% inhibitory concentration (IC50) in [3] (read-out: IC50) is 0.345 µM. Also, the MIC in [4] was above 5 µg/mL.

Turning to `Cc1cc(=O)oc2cc(OCc3cn(Cc4ccc(Oc5ccccc5)c(O)c4)nn3)ccc12`, the selectivity ratio in data set [5] is 19.1; in data set [6], 24.8; in data set [9], 20; in [10] it was above 80. The concentration for half-maximal inhibition (IC50) in data set [3] (read-out: IC50) is 0.205 µM; in the data set with HCT-116, 23.9 µM; in the data set on Caco-2, 25 µM; in the data set on HepG2 it was 31 µM; in the data set on WI-38, above 100 µM. Besides, the MIC in [4] turned out to be 0.6 µg/mL.

Regarding `CCCCCCc1ccc(Oc2ccc(Cn3cc(CNC(=O)c4cc5ccc(N(CC)CC)cc5oc4=O)nn3)cc2)c(O)c1`, the inhibition amounted to 53.7% in data set [7] and 31.5% in data set [8]. The MIC in data set [4] was above 60 µg/mL.

On to `C#CCOc1cc(=O)oc2ccccc12`, for which the inhibition result in [1] was “inactive”.

As to `C#CCNC(=O)c1cc2ccccc2oc1=O`, the inhibition entry in data set [11] was “inactive”.

With `C#CCOc1ccc2ccc(=O)oc2c1`, the inhibition in [11] was 99%; in data set [12], 30%.

Consider `O=c1ccc2ccc(OCc3cn(Cc4ccc(Oc5ccccc5O)cc4)nn3)cc2o1`, for which, in data set [7], the inhibition was 10%. Besides, the MIC in data set [4] was found to be 2.2 µg/mL.

As for `O=C(O)c1cn(C2CC2)c2cc(N3CCNCC3)c(F)cc2c1=O` [CIPROFLOXACIN], the IC50 result in data set [3] is “Not Active”. In addition, the MIC in data set [4] was found to be 0.8 µg/mL.

Consider `CCN(CC)c1ccc2cc(C(=O)NCc3cn(Cc4ccc(Oc5ccccc5)c(O)c4)nn3)c(=O)oc2c1`, for which the IC50 in [3] (read-out: IC50) amounted to 3.55 µM. Moreover, in [4], the MIC is above 54 µg/mL.

For `O=[N+]([O-])c1ccc(NCc2cn(Cc3ccc(Oc4ccccc4)c(O)c3)nn2)c2nonc12`, the half-inhibitory concentration (IC50) in [3] (read-out: IC50) was 0.459 µM. Besides, in data set [4], the MIC was 4.6 µg/mL.

As to `O=c1ccc2ccc(OCc3cnnn3Cc3ccc(Oc4ccccc4)c(O)c3)cc2o1`, the half-maximal inhibitory concentration (IC50) in data set [3] (read-out: IC50) is 0.63 µM.

For `CCN(CC)c1ccc2c(OCc3cn(Cc4ccc(Oc5ccccc5)c(O)c4)nn3)cc(=O)oc2c1`, the selectivity ratio was 0.4 in data set [5], 1.3 in data set [6], 0.9 in [9] and 0.5 in [10]. Moreover, the IC50 is 0.054 µM in data set [3] (read-out: IC50); 0.53 µM with HCT-116; 1.1 µM with Caco-2; 1.6 µM with HepG2; 0.6 µM with WI-38. The MIC in data set [4] amounted to 0.7 µg/mL.

For `O=c1ccc2ccc(OCc3cn(Cc4ccc(Oc5ccccc5)c(O)c4)nn3)cc2o1`, the half-inhibitory concentration (IC50) in data set [3] (read-out: IC50) worked out at 0.163 µM. Besides, the minimal inhibitory concentration (MIC) in [4] stood at 2.2 µg/mL.

As to `COc1cccc2cc(C(=O)NCc3cn(Cc4ccc(Oc5ccccc5)c(O)c4)nn3)c(=O)oc12`, the IC50 in [3] (read-out: IC50) came to 0.74 µM. For the same compound, in [4], the MIC came out at 5 µg/mL.

For `O=C(NCc1cn(Cc2ccc(Oc3ccccc3)c(O)c2)nn1)c1cc2ccccc2oc1=O`, in data set [3] (read-out: IC50), the half-inhibitory concentration (IC50) worked out at 0.598 µM. In addition, in [4], the MIC worked out at 4.7 µg/mL.

As for `O=C(NCc1cn(Cc2ccc(Oc3ccccc3)c(O)c2)nn1)c1cc2cc(O)ccc2oc1=O`, in data set [3] (read-out: IC50), the IC50 came to 0.844 µM. Besides, in data set [4], the MIC was above 4.8 µg/mL.

As for `Cc1cc(=O)oc2cc(OCc3cnnn3Cc3ccc(Oc4ccccc4)c(O)c3)ccc12`, in data set [3] (read-out: IC50), the IC50 was 0.51 µM.

For `Oc1cc2ccc1Oc1ccc(cc1)CCc1ccc(c(O)c1)Oc1ccc(cc1)CC2`, in data set [13], the concentration for half-maximal inhibition (IC50) came out at 4.7 µM.

Turning to `[N-]=[N+]=NCc1ccc(Oc2ccccc2)c(O)c1`, the half-maximal inhibitory concentration (IC50) in [3] (read-out: IC50) is 0.843 µM.

As for `O=c1cc(OCc2cn(Cc3ccc(Oc4ccccc4)c(O)c3)nn2)c2ccccc2o1`, the IC50 in data set [3] (read-out: IC50) is 0.181 µM. Besides, the minimal inhibitory concentration (MIC) in [4] came to 2.2 µg/mL.

Regarding `C#CCOc1ccc2c(C)cc(=O)oc2c1`, the values for the inhibition in data set [11] and in data set [1] were 37% and 90%, respectively.
